The values that follow come from ChEMBL document CHEMBL3046583, “Design, synthesis, and insecticidal activity of novel pyrazole derivatives containing α-hydroxymethyl-N-benzyl carboxamide, α-chloromethyl-N-benzyl carboxamide, and 4,5-dihydrooxazole moieties” (2012).

The test system of test [1] is Tetranychus cinnabarinus. Nature of the test: Acaricidal activity against Tetranychus cinnabarinus (carmine spider mite) adults at 200 mg/kg by leaf dip method. It is filed as functional.
Test [2] deals with Tetranychus cinnabarinus. Nature of the test: Acaricidal activity against Tetranychus cinnabarinus (carmine spider mite) eggs at 200 mg/kg by leaf dip method. In kind it is functional, Egg.
Test [3] concerns Aphis craccivora. The test is described as follows: Larvicidal activity against Aphis craccivora (cowpea aphid) at 200 mg/kg by leaf dip method. In kind it is functional.
The test system of test [4] is Culex pipiens pallens. The test is described as follows: Larvicidal activity against Culex pipiens pallens (mosquito). It is filed as functional.
The test system of test [5] is Culex pipiens pallens. The test is described as follows: Larvicidal activity against Culex pipiens pallens (mosquito) at 0.5 mg/kg. In kind it is functional.
Test [6] has as its system Tetranychus cinnabarinus. Nature of the test: Acaricidal activity against Tetranychus cinnabarinus (carmine spider mite) larvae at 600 mg/kg by leaf dip method. It is filed as functional.
The subject of test [7] is Culex pipiens pallens. The test is described as follows: Larvicidal activity against Culex pipiens pallens (mosquito) at 2 mg/kg. It is filed as functional.
Test [8] relates to Culex pipiens pallens. Nature of the test: Larvicidal activity against Culex pipiens pallens (mosquito) at 5 mg/kg. It is filed as functional.
Test [9] concerns Tetranychus cinnabarinus. The test is described as follows: Acaricidal activity against Tetranychus cinnabarinus (carmine spider mite) adults at 600 mg/kg by leaf dip method. It is filed as functional.
The test system of test [10] is Tetranychus cinnabarinus. Nature of the test: Acaricidal activity against Tetranychus cinnabarinus (carmine spider mite) larvae at 200 mg/kg by leaf dip method. In kind it is functional.
The subject of test [11] is Aphis craccivora. Nature of the test: Larvicidal activity against Aphis craccivora (cowpea aphid) at 600 mg/kg by leaf dip method. It is filed as functional.
In test [12] the test system is Tetranychus cinnabarinus. The test is described as follows: Acaricidal activity against Tetranychus cinnabarinus (carmine spider mite) eggs at 600 mg/kg by leaf dip method. In kind it is functional, Egg.
The subject of test [13] is Culex pipiens pallens. Nature of the test: Larvicidal activity against Culex pipiens pallens (mosquito) at 1 mg/kg. In kind it is functional.
Test [14] relates to Helicoverpa armigera. Nature of the test: Stomach toxicity against third-instars Helicoverpa armigera assessed as larvicidal activity at 11 mg/kg at 25 +/- 1 degC after 3 days. It is filed as functional. Summed up: (§1)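 Diet-incorporation assay on third-instar larvae. Samples dissolved in acetone to the desired final concentrations; 3 mL of test solution mixed evenly into about 27 g of prepared feed, then dispensed into 24-well plates. Run in triplicate at 25 ± 1 °C. Dead/alive scoring 3 days after treatment; mortality corrected by Abbott's formula on a 0–100 scale.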

Test [15] concerns Helicoverpa armigera. Nature of the test: Stomach toxicity against third-instars Helicoverpa armigera assessed as larvicidal activity at 110 mg/kg at 25 +/- 1 degC after 3 days. It is filed as functional. The method in brief:
as §1

Test [16] has as its system Helicoverpa armigera. The test is described as follows: Stomach toxicity against third-instars Helicoverpa armigera assessed as larvicidal activity at 55 mg/kg at 25 +/- 1 degC after 3 days. It is filed as functional. Summed up:
as §1

Test [17] has as its system Plutella xylostella. Nature of the test: Stomach toxicity against Plutella xylostella (diamondback moth) assessed as larvicidal activity at 200 mg/kg by leaf dip method. In kind it is functional.
Test [18] relates to Helicoverpa armigera. The test is described as follows: Stomach toxicity against third-instars Helicoverpa armigera assessed as larvicidal activity at 22 mg/kg at 25 +/- 1 degC after 3 days. It is filed as functional. Summed up:
as §1

For test [19], the system named is Helicoverpa armigera. The test is described as follows: Stomach toxicity against third-instars Helicoverpa armigera assessed as larvicidal activity at 5.5 mg/kg at 25 +/- 1 degC after 3 days. In kind it is functional. The method in brief:
as §1

The test system of test [20] is Helicoverpa armigera. The test is described as follows: Stomach toxicity against third-instars Helicoverpa armigera assessed as larvicidal activity at 25 +/- 1 degC after 3 days. In kind it is functional. The method in brief:
as §1

Test [21] has as its system Plutella xylostella. Nature of the test: Stomach toxicity against Plutella xylostella (diamondback moth) assessed as larvicidal activity at 600 mg/kg by leaf dip method. In kind it is functional.

As to `CCc1nn(C)c(C(=O)NCc2ccc(C(C)(C)C)cc2)c1Cl` [TEBUFENPYRAD], the Activity with Tetranychus cinnabarinus [1] was 100%; with Tetranychus cinnabarinus [2], 100%; in the test on Aphis craccivora [3], 100%; in the test on Culex pipiens pallens [5] it was 0%; with Tetranychus cinnabarinus [6], 100%; with Culex pipiens pallens [7], 100%. Further, the Activity is given as 100% with Culex pipiens pallens [8]; 100% in the test on Tetranychus cinnabarinus [9]; 100% in the test on Tetranychus cinnabarinus [10]; 100% with Aphis craccivora [11]; 100% with Tetranychus cinnabarinus [12]; 70% in the test on Culex pipiens pallens [13]. The same molecule returned an LC50 in the test on Culex pipiens pallens [4] of 0.61 mg/kg.
Take `CCc1nn(C)c(C2=NC(c3ccc(Oc4ccccc4)cc3)CO2)c1Cl` (centres undefined): the Activity in the test with Aphis craccivora [3] is given as 60%; in the test with Helicoverpa armigera [14] it was 90%; in the test on Helicoverpa armigera [15], 100%; in the test on Helicoverpa armigera [16], 100%; in the test with Plutella xylostella [17], 20%; with Helicoverpa armigera [18], 100%. Besides, the Activity with Tetranychus cinnabarinus [6] was determined as 25%; with Culex pipiens pallens [7], 60%; with Helicoverpa armigera [19], 60%; in the test on Culex pipiens pallens [8], 100%; in the test with Tetranychus cinnabarinus [9] it was 0%; with Tetranychus cinnabarinus [10], 0%. Also, the Activity is recorded as 90% with Aphis craccivora [11], 0% in the test with Tetranychus cinnabarinus [12], 90% in the test with Plutella xylostella [21] and 0% with Culex pipiens pallens [13]. Besides, in the test with Helicoverpa armigera [20], the LC50 worked out at 2.8 mg/kg.
In the case of `CCc1cc(C(=O)NC(CCl)c2ccc(Oc3ccccc3)cc2)n(C)n1` (centres undefined), the Activity in the test with Tetranychus cinnabarinus [1] came to 0%; in the test with Tetranychus cinnabarinus [2] it was 40%; in the test with Aphis craccivora [3], 95%; in the test on Helicoverpa armigera [14], 0%; in the test on Helicoverpa armigera [15], 100%; in the test with Helicoverpa armigera [16], 100%. For the same molecule, the Activity with Plutella xylostella [17] stood at 30%; with Culex pipiens pallens [5], 60%; in the test with Helicoverpa armigera [18], 40%; with Tetranychus cinnabarinus [6], 40%; in the test with Culex pipiens pallens [7], 100%; in the test on Culex pipiens pallens [8] it was 100%. Further, the Activity with Tetranychus cinnabarinus [9] is reported as 50%; with Tetranychus cinnabarinus [10] it was 30%; with Aphis craccivora [11], 100%; with Tetranychus cinnabarinus [12], 50%; with Plutella xylostella [21] it was 45%; in the test with Culex pipiens pallens [13], 100%. The molecule also yielded an LC50 in the test on Culex pipiens pallens [4] of 0.35 mg/kg.
